Values after ≈ are worked out from the molar mass of the structure shown. Values joined by “and” are separate entries in the source; they are usually repeats but may differ in a detail not shown here. Equal values may be shown once. Active and inactive are the calls of the source. The rule behind the calls is not given here.
Assays:
[1] = system: Endothelin receptor type A (Rattus norvegicus); test: Activity against Endothelin A receptor in pithed rats after intravenous administration at 25 umol/kg
[2] = Maximal plasma concentration in male Sprague-Dawley rats at 10 mg/kg oral dose; assay type: ADME, organism-based; parameters: dose 10 mg/kg, route oral; conditions: rat
Outline: (§1)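 Single 10 mg/kg oral dose to male Sprague-Dawley rats or male Beagle dogs. Plasma Cpmax (µg/mL), Tmax (h), t1/2 (h) and bioavailability (%) derived from the plasma profile.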

[3] = Tested for Tmax in male Sprague-Dawley rats dosed at 10 mg/kg orally; assay type: ADME, organism-based; parameters: dose 10 mg/kg, route oral; conditions: rat, in vivo, po
Outline: as §1

Rattus norvegicus = species: Rattus norvegicus; test: Tested for inhibition of ET-1 induced contraction against isolated Rat aortic rings denuded of the endothelium.; assay type: functional, Aorta
Outline: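 Endothelium-denuded rat aortic rings contracted by ET-1. Tested compound at increasing concentrations, with ET-1 dose-response curves run in its presence. Antagonism expressed as pKb from the rightward shift of the ET-1 curve. Determinations in duplicate, with 95% confidence limits.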

[4] = system: Endothelin receptor type A (Rattus norvegicus); test: Inhibition of Endothelin A receptor in pithed rats 3 hour after oral administration at 75 umol/kg
[5] = system: Endothelin receptor type A (Rattus norvegicus); test: Inhibition of Endothelin A receptor in pithed rats 1.5 hour after oral administration at 75 uM/kg
Endothelin-1 receptor = molecular target: T1, Endothelin-1 receptor (Rattus norvegicus, UniProt P26684); test: In vitro ability to antagonise the binding of [125I]ET1 to the rat aortic A10 cell membrane endothelin A receptor.; assay type: cell membranes
T1 sequence (P26684 whole entry): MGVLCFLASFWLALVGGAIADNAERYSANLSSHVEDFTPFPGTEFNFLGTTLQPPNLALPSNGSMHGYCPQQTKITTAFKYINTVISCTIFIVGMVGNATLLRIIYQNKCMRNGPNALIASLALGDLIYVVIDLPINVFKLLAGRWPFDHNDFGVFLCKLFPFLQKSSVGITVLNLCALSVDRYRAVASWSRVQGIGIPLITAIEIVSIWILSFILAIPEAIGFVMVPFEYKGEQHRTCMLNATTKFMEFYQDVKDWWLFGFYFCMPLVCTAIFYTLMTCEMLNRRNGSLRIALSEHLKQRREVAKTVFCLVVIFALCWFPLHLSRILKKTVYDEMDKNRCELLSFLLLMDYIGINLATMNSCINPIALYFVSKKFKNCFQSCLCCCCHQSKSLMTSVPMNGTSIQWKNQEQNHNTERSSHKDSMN

[6] = Measured solubility; assay type: ADME, organism-based, Rattus norvegicus
[7] = Oral bioavailability in rat (Sprague-Dawley) (male) (dose 10 mg/kg); assay type: ADME, organism-based; conditions: in vivo
Outline: as §1

[8] = Tested for half life in male Sprague-Dawley rats dosed at 10 mg/kg orally; assay type: ADME, organism-based; parameters: dose 10 mg/kg, route oral; conditions: rat, in vivo, po
Outline: as §1

[9] = Maximal plasma concentration in male Beagle dogs at 10 mg/kg oral dose; assay type: ADME, organism-based, Canis lupus familiaris; parameters: dose 10 mg/kg, route oral; conditions: dog
Outline: as §1

[10] = Tested for half life in male Beagle dogs dosed at 10 mg/kg orally; assay type: ADME, organism-based, Canis lupus familiaris; parameters: dose 10 mg/kg, route oral; conditions: dog, in vivo, po
Outline: as §1

[11] = Tested for bioavailability in male Beagle dogs dosed at 10 mg/kg orally; assay type: ADME, organism-based, Canis lupus familiaris; conditions: dog, in vivo, po, read-out: Bioavailabiility
Outline: as §1

[12] = Tested for Tmax in male Beagle dogs dosed at 10 mg/kg orally; assay type: ADME, organism-based, Canis lupus familiaris; parameters: dose 10 mg/kg, route oral; conditions: dog, in vivo, po
Outline: as §1

Row | Compound | IC50 (Endothelin-1 receptor) [nM] | pKb (Rattus norvegicus) | other results
1 | N#Cc1ccc(OCc2ccc3c(c2)OCO3)cc1OC(C(=O)O)c1ccccc1Cl (centres undefined) | 14 | 8 | Activity [1]: 13.8 µM/kg; Cmax [2]: 22000 ng/mL; Tmax [3]: 1 h; Activity [4]: 10 µM/kg; Activity [5]: 19 µM/kg; solubility [6]: 1680 µg/mL (≈ 3.84 mM); bioavailability [7]: 76%; half-life [8]: 6.3 h
2 | N#Cc1ccc(OCc2ccc3c(c2)OCO3)cc1OC(C(=O)O)c1ccccc1C(F)(F)F (centres undefined) | 16 | 7.4 | Activity [1]: 9 µM/kg
3 | Cc1ccccc1C(Oc1cc(OCc2ccccn2)ccc1C#N)C(=O)O (centres undefined) | > 3000 |  | 
4 | Cc1ccccc1C(Oc1cc(OCc2c(C)cccc2C)ccc1C#N)C(=O)O (centres undefined) | 857 |  | 
5 | Cc1ccccc1C(Oc1cc(OCc2ccc3c(c2)OCCO3)ccc1C#N)C(=O)O (centres undefined) | 1500 |  | 
6 | N#Cc1ccc(OCc2ccc3ncoc3c2)cc1OC(C(=O)O)c1ccccc1Cl (centres undefined) | 9 | 7.5 | 
7 | Cc1ccccc1C(Oc1cc(OCc2ccncc2)ccc1C#N)C(=O)[O-].[Na+] (centres undefined) | 5 |  | Cmax [2]: 290 ng/mL; Tmax [3]: 2 h; bioavailability [7]: 9%; half-life [8]: 0.2 h
8 | Cc1ccccc1C(Oc1cc(OCc2ccc3c(c2)OCO3)ccc1C#N)C(=O)[O-].[Na+] (centres undefined) | 7 | 8.1 | Cmax [9]: 30100 ng/mL; Cmax [2]: 5900 ng/mL; Tmax [3]: 1 h; half-life [10]: 7.4 h; bioavailability [11]: 89%; solubility [6]: > 20000 µg/mL; bioavailability [7]: 84%; Tmax [12]: 0.5 h; half-life [8]: 2.8 h
9 | Cc1ccccc1C(Oc1cc(OCc2ccc3ncoc3c2)ccc1C#N)C(=O)O (centres undefined) | 6 | 7.8 | Activity [1]: 63 µM/kg; Activity [4]: 3.1 µM/kg; Activity [5]: inactive
10 | Cc1ccccc1C(Oc1cc(OCc2ccc3ocnc3c2)ccc1C#N)C(=O)O (centres undefined) | 75 |  | 
11 | Cc1ccccc1[C@H](Oc1cc(OCc2ccc3c(c2)OCO3)ccc1C#N)C(=O)O | 6 |  | 
12 | Cc1ccccc1C(Oc1cc(OCc2ccc3c(c2)OCO3)ccc1C#N)C(=O)O (centres undefined) [listing 1 of 2 here] | 12 | 7.9 | 
13 | COc1cc(COc2ccc(C#N)c(OC(C(=O)O)c3ccccc3C)c2)cc(OC)c1OC (centres undefined) | > 3000 |  | 
14 | Cc1ccccc1C(Oc1cc(OCc2ccc3c(c2)OCO3)ccc1C#N)C(=O)O (centres undefined) [listing 2 of 2 here] |  |  | Activity [1]: 23 µM/kg and 45 µM/kg; Activity [5]: 26 µM/kg and 34 µM/kg
15 | N#Cc1ccc(OCc2ccc3c(c2)OCO3)cc1OC(C(=O)O)c1ccccc1 (centres undefined) | 41 | 7.4 | Activity [1]: 7.6 µM/kg
16 | N#Cc1ccc(OCc2ccncc2)cc1OC(C(=O)O)c1ccsc1 (centres undefined) | 630 |  | 
17 | Cc1ccccc1C(Oc1cc(OCc2cncs2)ccc1C#N)C(=O)O (centres undefined) | 30 |  | 

Further lines, with some results ahead:

Row | IC50 (Endothelin-1 receptor) [nM] | Compound | pKb (Rattus norvegicus) | other results
18 | 529 | COc1ccccc1C(Oc1cc(OCc2ccsc2)ccc1C#N)C(=O)O (centres undefined) |  | 
19 | 49 | Cc1ccccc1C(Oc1cc(OCc2ccccc2)ccc1C#N)C(=O)O (centres undefined) |  | 
20 | 68 | Cc1ccccc1C(Oc1cc(OCc2ccoc2)ccc1C#N)C(=O)O (centres undefined) |  | 
21 | 70 | N#Cc1ccc(OCc2ccsc2)cc1OC(C(=O)O)c1ccccc1 (centres undefined) | 7.24 | 
22 | 9 | Cc1ccccc1C(Oc1cc(OCc2ccncc2)ccc1C#N)C(=O)O (centres undefined) | 7.6 | 
23 | 220 | Cc1ccccc1C(Oc1cc(OCc2ccsn2)ccc1C#N)C(=O)O (centres undefined) |  | 
24 | 30 | Cc1ccccc1C(Oc1cc(OCc2cccnc2)ccc1C#N)C(=O)O (centres undefined) |  | 
25 | 504 | N#Cc1ccc(OCc2ccsc2)cc1OC(C(=O)O)c1ccc(Cl)cc1 (centres undefined) |  | 
26 | 2850 | N#Cc1ccc(OCc2ccsc2)cc1OC(C(=O)O)c1ccoc1 (centres undefined) |  | 
27 | 22 | N#Cc1ccc(OCc2ccsc2)cc1OC(C(=O)O)c1ccccc1F (centres undefined) |  | 
28 | 51 | N#Cc1ccc(OCc2ccsc2)cc1OC(C(=O)O)c1ccccc1Br (centres undefined) |  | 
29 | 53 | N#Cc1ccc(OCc2ccsc2)cc1OC(C(=O)O)c1ccccc1C(F)(F)F (centres undefined) |  | 
30 | 17 | N#Cc1ccc(OCc2ccsc2)cc1OC(C(=O)O)c1ccccc1Cl (centres undefined) | 7.76 | Cmax [2]: 62000 ng/mL; Tmax [3]: 0.5 h; solubility [6]: 1190 µg/mL (≈ 2.98 mM); bioavailability [7]: 129%; half-life [8]: 5 h
31 | 20 | Cc1ccccc1C(Oc1cc(OCc2ccsc2)ccc1C#N)C(=O)O (centres undefined) | 7.9 | 
32 | 6 | N#Cc1ccc(OCc2ccncc2)cc1OC(C(=O)O)c1ccccc1Cl (centres undefined) | 7.7 | Activity [1]: 46.8 µM/kg; Activity [4]: 1.7 µM/kg; Activity [5]: 2.7 µM/kg
33 | 5 | Cc1ccccc1[C@H](Oc1cc(OCc2ccncc2)ccc1C#N)C(=O)O | 8.3 | 
34 | 23 | Cc1ccccc1C(Oc1cc(OCc2ccnc(F)c2)ccc1C#N)C(=O)O (centres undefined) |  | 
35 | 98 | N#Cc1ccc(OCc2ccsc2)cc1OC(C(=O)O)c1cccc(Cl)c1 (centres undefined) |  | 
36 | 44 | N#Cc1ccc(OCc2ccnnc2)cc1OC(C(=O)O)c1ccccc1Cl (centres undefined) |  | 
